Measured values taken from ChEMBL document CHEMBL5620404, “New 4-(N-cinnamoylbutyl)aminoacridines as potential multi-stage antiplasmodial leads” (Eur J Med Chem, 2023).
The source made the active and inactive calls. The calls are words filed in the database; no cut-off is given here.

Columns and labels:
[1] = system: Plasmodium falciparum; experiment: Antiplasmodial activity against blood stage chloroquine-sensitive Plasmodium falciparum 3D7 infected in human erythrocyte incubated for 48 hrs by Syto11 staining based flow cytometry analysis; format: functional, organism-based; details: 3D7, Erythrocyte
How it was run: (§1)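 3D7 asexual parasites grown in group B erythrocytes, 3% hematocrit, RPMI with 0.5% Albumax II and 2 mM L-glutamine, 37 °C, 5% O2/5% CO2/90% N2. Rings synchronized by 5% sorbitol, then exposed 48 h to compounds (0.0000256–10 μM). Syto11 nuclear stain and flow cytometry (488 nm excitation, 530/30 emission). Inhibition scaled to untreated (0%) and chloroquine-treated (100%) cultures; IC50 by sigmoidal fit.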

[2] = system: Plasmodium berghei; experiment: Antiplasmodial activity against firefly luciferase expressing liver stage Plasmodium berghei infected in human Huh-7 cells assessed as reduction in parasite growth at 1 to 10 uM measured after 48 hrs post infection by […] luminescence assay; format: functional, organism-based; details: dose 1-10 µM
How it was run: (§2)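 Huh7 cells in supplemented RPMI 1640 seeded the day before; ~1 h before infection, medium switched to infection medium with gentamicin, amphotericin B and compound. Cells then infected with PbGFP-Luccon sporozoites from Anopheles stephensi salivary glands. At 48 h, parasite load read as luciferase luminescence in lysates, normalized to 0.01% DMSO control; IC50 by nonlinear regression.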

[3] = system: Plasmodium berghei; experiment: Antiplasmodial activity against firefly luciferase expressing liver stage Plasmodium berghei infected in human Huh-7 cells assessed as reduction in parasite growth measured after 48 hrs post infection by […] luminescence assay; format: functional, organism-based; details: Huh-7, 48 h; how it was run: as §2
[4] = system: Plasmodium falciparum; experiment: Antiplasmodial activity against Plasmodium falciparum NF54-gexp02-Tom gametocytes infected in human erythrocyte by giemsa staining based light microscopy analysis; format: functional, organism-based
How it was run: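 NF54-gexp02-Tom line (tdTomato under early gametocyte promoter) grown in group B human erythrocytes, 3% hematocrit, RPMI with 10% human plasma and 2 mM choline chloride, 37 °C, 5% O2/5% CO2/90% N2. Sexual conversion induced by choline removal plus sorbitol synchronization; compounds 0.0048–100 μM present throughout.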

[5] = system: Huh-7; experiment: Cytotoxicity against human Huh-7 cells assessed as reduction in cell confluency at 10 uM measured after 48 hrs by Alamar blue staining based analysis relative to control; format: functional; parameters: scale not given: the % may be the effect or the level left
[6] = system: Plasmodium falciparum; experiment: Antiplasmodial activity against Plasmodium falciparum NF54-gexp02-Tom gametocytes infected in human erythrocyte at 5 uM by giemsa staining based light microscopy analysis relative to control; format: functional
[7] = system: Plasmodium berghei; experiment: Antiplasmodial activity against firefly luciferase expressing liver stage Plasmodium berghei infected in human Huh-7 cells measured after 48 hrs post infection by […] luminescence assay; format: functional, organism-based; details: Huh-7, 48 h; how it was run: as §2
[8] = system: Plasmodium falciparum; experiment: Antiplasmodial activity against blood stage chloroquine-sensitive Plasmodium falciparum 3D7 infected in human erythrocyte; format: functional, organism-based; details: 3D7, Erythrocyte; how it was run: as §1

SMILES | IC50 [1] [nM] | IC50 [4] [nM] | IC50 [8] [nM] | Activity [2] | IC50 [3] [nM] | Activity [5] [%] | Activity [6] [%] | IC50 [7] [nM]
COc1cc(NCCCCNC(=O)/C=C/c2ccc(OC)c(OC)c2)c2nc3cc(Cl)ccc3cc2c1 |  |  |  | Active |  |  | 15 | 
COc1cc(NCCCCNC(=O)/C=C/c2ccc(C(C)C)cc2)c2nc3cc(Cl)ccc3cc2c1 |  |  |  | Active | 129 |  |  | 
COc1cc(NCCCCN)c2nc3cc(Cl)ccc3cc2c1 |  |  | 5640 |  |  |  |  | 2220
COc1cc(NCCCCNC(=O)/C=C/c2ccc(N(C)C)cc2)c2nc3cc(Cl)ccc3cc2c1 |  |  |  | Active |  |  | 15 | 
COc1cc(NC(C)CCCN)c2ncccc2c1 (stereo not given) [PRIMAQUINE] |  |  |  |  | 12300 |  |  | 
COc1cc(NCCCCNC(=O)/C=C/c2ccc(Cl)cc2)c2nc3cc(Cl)ccc3cc2c1 |  |  |  | Active | 998 | ~75 | 15 | 
COc1cc(NCCCCNC(=O)/C=C/c2ccc(C(F)(F)F)cc2)c2nc3cc(Cl)ccc3cc2c1 |  |  |  | Active |  |  | 15 | 
COc1cc(NCCCCNC(=O)/C=C/c2ccc(Br)cc2)c2nc3cc(Cl)ccc3cc2c1 |  |  |  | Active |  |  | 15 | 

Second part, led by results:

IC50 [1] [nM] | IC50 [4] [nM] | IC50 [8] [nM] | SMILES | Activity [2] | IC50 [3] [nM] | Activity [5] [%] | Activity [6] [%] | IC50 [7] [nM]
4340 | 140 |  | COc1cc(NCCCCNC(=O)/C=C/c2cccc(F)c2)c2nc3cc(Cl)ccc3cc2c1 | Active | 561 | ~75 | >40 | 
5830 |  |  | COc1cc(NCCCCNC(=O)/C=C/c2ccc(F)cc2)c2nc3cc(Cl)ccc3cc2c1 | Active | 884 | ~75 | 15 | 
10800 | 630 |  | COc1cc(NCCCCNC(=O)/C=C/c2ccc(C)cc2)c2nc3cc(Cl)ccc3cc2c1 | Active |  |  | >40 | 
3820 | 16300 |  | COc1cc(NCCCCNC(=O)/C=C/c2ccc([N+](=O)[O-])cc2)c2nc3cc(Cl)ccc3cc2c1 | Active | 1190 | ~75 | >40 | 
> 70000 | 6660 |  | COc1cc(NCCCCNC(=O)/C=C/c2ccccc2)c2nc3cc(Cl)ccc3cc2c1 | Active | 496 | ~75 | >40 | 
10300 | 520 |  | COc1ccc(/C=C/C(=O)NCCCCNc2cc(OC)cc3cc4ccc(Cl)cc4nc23)cc1 | Active | 1180 | ~75 | >40 | 
